Bioassay records: PubChem BioAssay, several laboratories
This is a sample that favours compounds with a hit; in the whole collection about 1.4% have one here.
CAL PDZ FP-1 = untagged CAL PDZ binding inhibitors, primary screen, biochemical, fluorescence polarization, HTS | purified CAL PDZ, TMR-peptide fluorescence polarization, 1 h | 300,000 tested, 0.92% active | inhibition, % at 24.9 µM | Golgi-associated PDZ and coiled-coil motif-containing protein (Homo sapiens), Q9HD26;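 active means mean inhibition of at least 30% with at least half of replicates also reaching 30%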;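 further: 0% = DMSO neutral control and 100% = excess unlabeled competitor peptide PRC23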
TbMetRS inhib = T. brucei MetRS inhibitors, primary screen, biochemical, luminescence; purified T. brucei MetRS, ATP depletion, Kinase-Glo luminescence; inhibition, % at 11.9 µM; 360,000 tested, 0.4% active; AID 624268, 2012;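 active means inhibition above a per-plate cutoff of the control wells' mean inhibition plus 3 SD, cut at about 5.5% in these data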;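 further: 0% = DMSO wells median and 100% = median of wells with control inhibitor compound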
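Dosing: 11.9 µM single point; system: parasite MetRS enzyme; technique: luminescence of leftover ATP; times: 15 min enzyme-compound preincubation, 2 h reaction, 10 min detection, 25 °C; replicates: each compound tested once; read-out basis: percent inhibition relative to median high and low control wells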
PvdQ inh = P. aeruginosa PvdQ acylase inhibitors, primary screen, biochemical, fluorescence, plate reader and imaging, single point; AID 488965, 2010; 340,000 tested, 0.063% active; inhibition, % at 10 µM; purified PvdQ acylase; in the data active means inhibition above about 30%, passing the limit was not always enough;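 further: 0% = vehicle neutral wells and 100% = reference inhibitor wells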
DYRK1A inh = rat Dyrk1A kinase inhibitors, primary screen, biochemical, single point, plate reader | inhibition, % at 12.5 µM | 310,000 tested, 0.43% active | Dual specificity tyrosine-phosphorylation-regulated kinase 1A (Rattus norvegicus), Q63470 | ADP-Glo luminescence, NFATc1 peptide; in the data active means inhibition above about 50%;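 further: plate controls were vehicle with enzyme for no effect and no enzyme for full effect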
CAL PDZ FP-2 = CAL PDZ peptide-binding inhibitors, primary screen, biochemical, fluorescence polarization, Cer-tagged CAL PDZ, HTS; purified CAL PDZ, TMR-peptide fluorescence polarization, 1 h; inhibition, % at 20 µM; 330,000 tested, 0.02% active;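 active means highest replicate inhibition of at least 40%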;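 further: plate controls were DMSO neutral control wells for no effect and unlabeled competitor peptide control wells for full effect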
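Test system: tagged CAL PDZ domain / Buffer or medium: sodium phosphate/NaCl buffer pH 7.4 with TCEP, IgG, Thesit / Reagent: TMR-labelled reporter peptide T*-PRC34 bound in PDZ groove / Compound dosing: single point, 20 µM / Schedule: 1 h incubation at room temperature before polarization reading / Technique: fluorescence polarization (mP) / Benchmarks: unlabelled peptide, DMSO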
CDK5 p35 inh = inhibitors of human CDK5/p35 kinase, primary screen, biochemical, single concentration | Recombinant CDK5/p35, ADP-Glo luminescence, 60 min | 330,000 tested, 0.01% active | Cyclin-dependent kinase 5 (Homo sapiens) + Cyclin-dependent kinase 5 activator 1 (Homo … | AID 488839, 2010 | inhibition, % at 10 µM;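 active means highest replicate inhibition of at least 50% and at least 75% of replicates reaching 50%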;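 further: plate controls were DMSO neutral control for no effect and GW8510 at 10 µM for full effect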
Target sequence (Q00535 whole entry, looked up): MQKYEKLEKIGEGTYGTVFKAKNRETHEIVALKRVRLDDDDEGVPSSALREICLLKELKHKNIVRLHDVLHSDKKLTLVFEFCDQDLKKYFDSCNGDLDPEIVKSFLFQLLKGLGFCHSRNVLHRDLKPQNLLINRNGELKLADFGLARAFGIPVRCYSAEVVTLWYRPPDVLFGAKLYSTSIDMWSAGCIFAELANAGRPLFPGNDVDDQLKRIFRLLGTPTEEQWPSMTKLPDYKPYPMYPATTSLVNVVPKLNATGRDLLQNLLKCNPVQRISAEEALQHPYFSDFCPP
Target sequence (Q15078 whole entry, looked up): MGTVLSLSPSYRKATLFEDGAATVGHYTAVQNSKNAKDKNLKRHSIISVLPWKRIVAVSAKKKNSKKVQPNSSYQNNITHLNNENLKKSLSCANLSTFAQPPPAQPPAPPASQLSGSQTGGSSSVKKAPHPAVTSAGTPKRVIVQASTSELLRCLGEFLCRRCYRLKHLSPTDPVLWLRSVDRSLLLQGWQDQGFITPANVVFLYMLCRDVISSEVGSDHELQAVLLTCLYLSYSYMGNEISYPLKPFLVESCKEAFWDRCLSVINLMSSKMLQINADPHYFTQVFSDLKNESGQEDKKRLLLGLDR
TbMetRS confirm = T. brucei MetRS inhibitors, confirmation, biochemical, luminescence; shares compounds with TbMetRS inhib; T. brucei MetRS enzyme, luminescence (ATP depletion); inhibition, % at 11.9 µM; 1,400 tested, 93% active; in the data active means inhibition above about 7%
Jurkat cytotox = Jurkat T cell cytotoxicity, cytotoxicity control for T. brucei MetRS inhibitor project, luminescence, high throughput; Jurkat cells viability, ATP luminescence; shares compounds with TbMetRS inhib; AID 624413, 2012; inhibition, % at 8.3 µM; 1,400 tested, 12% active; in the data active means inhibition above about 15%;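 further: 0% = vehicle and 100% = reference inhibitor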
Tb MetRS inh FP = T. brucei MetRS inhibitors, orthogonal assay for T. brucei MetRS inhibitor project, biochemical, fluorescence polarization | shares compounds with TbMetRS inhib | purified T. brucei MetRS | inhibition, % at 11.9 µM | 1,400 tested, 44% active; in the data active means inhibition above about 17%;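 further: 0% = vehicle wells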
* marks the source's active call; other numbers are inactive results; . = no result shown.

SMILES	CAL PDZ FP-1	TbMetRS inhib	PvdQ inh	DYRK1A inh	CAL PDZ FP-2	CDK5 p35 inh	TbMetRS confirm	Jurkat cytotox	Tb MetRS inh FP
COc1ccccc1Cc1c(C2CCCCC2)nc2cc(C)c(Br)c(C)n12	.	-1	.	.	.	.	.	.	.
COc1ccc(/C=C2\SC(=O)N=C2N)cc1	-3	22*	-5	7	-3	-2	67*	1	37*
O=C(NCc1nc2ccccc2[nH]1)C1=C[C@H](C2CCCCC2)C[C@H](OCc2ccc(CO)cc2)O1	-1	5	-9	-2	0	1	.	.	.
NC(=O)C(c1ccccc1)c1ncc(C(F)(F)F)cc1Cl (stereo unspecified)	-2	-2	1	2	2	0	.	.	.
COc1cc(-c2coc3c(C(=O)NCc4ccc(C(F)(F)F)cc4)cccc23)ccc1O	.	0	.	.	.	.	.	.	.
O=c1c(Cc2ccc(Cl)cc2Cl)c(O)ccn1CC(F)(F)F	-1	9.0*	-14	-2	1	1	14*	4	6
OC1(c2cccc(C(F)(F)F)c2)CCN(c2ncnc3c2[nH]c2ccccc23)CC1	0	6.1*	18	-40	-3	-1	14*	16*	9
Clc1ccc(OCCCN2CCCCC2)c(Br)c1	5	17*	-12	5	-2	2	28*	3	11
Cc1cccc(NC(=O)CN2C(=O)N/C(=C/c3cc(C)n(-c4ccncc4)c3C)C2=O)c1	-10	0	-1	-2	-1	-1	.	.	.
CC1(C(=O)Nc2ccc3c(c2)OCCO3)CSCC(=O)N1Cc1ccco1 (stereo unspecified)	.	0	.	.	.	.	.	.	.
COc1cc(NC(C)=O)c2ncccc2c1[N+](=O)[O-]	-3	12*	-18	16	0	-2	23*	-6	3
COc1ccc(N2C(=O)C(CC(=O)Nc3ccc(Cl)cc3)N(NC(=O)c3cccc(F)c3)C2=S)cc1 (stereo unspecified)	2	39*	-7	-3	0	1	51*	-9	24*
Cc1ccc(C)c(NC(=O)CN(C)C(=O)c2ccc(-n3cncn3)c([N+](=O)[O-])c2)c1	1	0	-18	-3	0	2	.	.	.
CN1C(=O)C(N=Nc2ccc([N+](=O)[O-])cc2)SC1=S (stereo unspecified)	2	0	-4	14	0	16	.	.	.
O=C(CN1CCN(S(=O)(=O)N2CCOCC2)CC1)Nc1ccc(Cl)c(Cl)c1	-2	12*	9	-4	-4	1	33*	-3	12
O=C(NNC(=O)c1ccc2nonc2c1)Nc1ccc(Cl)cc1	.	10*	.	.	.	.	20*	5	8
CS(=O)(=O)Nc1cccc(-c2cc(NC=O)c3ncc(-c4ccc(F)c(Cl)c4)n3c2)c1	.	0	.	.	.	.	.	.	.
COc1ccc(CCNc2nc(-c3ccncc3)cs2)cc1OC	.	0	-7	39	0	1	.	.	.
O=C(NNC(=O)c1cc(-c2cccnc2)nc2ccccc12)Nc1ccc(Cl)cc1	3	20*	-11	2	-5	1	31*	-8	22*
COc1ccc(C(=O)Nc2nc(-c3cccs3)c(NC(C)=O)s2)cc1	-4	0	2	5	.	0	.	.	.
COC(=O)[C@]12CCCCC=C1N(CCc1ccc(OC)c(OC)c1)C(=O)[C@H](CC(=O)NCCCCc1ccccc1)C2	.	0	.	.	.	.	.	.	.
O=C(CNC(=O)c1cccc(Br)c1)N/N=C/c1cccs1	-1	6.0*	6	.	-4	-1	20*	3	2
O=C(CCn1c(=O)oc2ccccc21)Nc1ccc2c(c1)OCCO2	.	21*	-15	-2	0	1	0	14	1
CCCCNc1nc(N)nc(-c2cc(Cl)ccc2O)n1	2	0	-8	5	-3	0	.	.	.
COc1ccc(NC(=O)Nc2ccc(C(C)C)cc2)cc1	-3	0	-13	-2	-1	-1	.	.	.
SMILES	CAL PDZ FP-1	TbMetRS inhib	PvdQ inh	DYRK1A inh	CAL PDZ FP-2	CDK5 p35 inh	TbMetRS confirm	Jurkat cytotox	Tb MetRS inh FP
CCC[C@H]1CN(Cc2cccnc2)C(=O)[C@@H]1CC(=O)Nc1ccc(Br)cc1	.	72*	.	.	.	.	87*	-4	61*
Cc1nc2c(OCc3ccc(OC(F)F)cc3)cccn2c1N(C)C(=O)CCC1CCCC1	.	0	.	.	.	.	.	.	.
O=[N+]([O-])c1ccc(O)c(/C=N/Nc2nc3ccccc3[nH]2)c1	1	9.5*	-7	21	1	1	14*	98*	15
O=C(Nc1ccc(C(=O)O)cc1)/C(=C\C=C\c1ccccc1)NC(=O)c1cccc(Br)c1	-7	12*	-2	-8	-8	-1	20*	2	23*
O=C(CCc1nc2ccccc2[nH]1)NCc1ccc2c(c1)OCO2	-1	20*	-9	2	-1	0	36*	-5	13
Nc1n[nH]c(N)c1N=Nc1ccc(Cl)cc1Cl	5	9.7*	-6	2	0	2	22*	19*	36*
Cc1cc(NC(=O)CSc2ccc(-c3ccccc3)nn2)no1	1	-2	10	4	-3	0	.	.	.
O=C(c1ccccc1)c1ccc(-n2cnnc2)c([N+](=O)[O-])c1	-1	24*	-9	-5	-2	1	44*	1	26*
O=C(Nc1ccc(Cl)c(Cl)c1)Nc1cc(S(=O)(=O)N2CCOCC2)ccc1N1CCCC1	-3	8.0*	15	-2	-3	-1	16*	7	5
